Data from ChEMBL document CHEMBL1132627, “Synthesis and biological evaluation of boron-containing polyamines as potential agents for neutron capture therapy of brain tumors” (J Med Chem, 1999).
pIC50: −log10 of the molar value. Values joined by “and” are separate entries in the source; they are usually repeats but may differ in a detail not shown here. Equal values may be shown once. One block for each compound: values may come before it.

Key:
[1] = species: Rattus norvegicus; assay: In vitro cellular uptake by F98 glioma cells after 24 h incubation in the presence of 5.3 ug of B/mL media concentration; format: functional
Method in brief: (§1)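 5×10^6 F98 cells per flask in DMEM with 10% FBS for 24 h. Medium then replaced with compound at the molar concentration matching the stated boron level, and cells held at 37 °C, 5% CO2. Cells washed three times with PBS, detached with trypsin-EDTA and digested in H2SO4/H2O2. Boron in media and cells by DCP-AES; 10^9 cells ≈ 1 g.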

[2] = species: Rattus norvegicus; assay: In vitro cellular uptake by F98 glioma cells after 48 hr incubation in the presence of 0.5 micro g of B/mL media concentration; format: functional; method in brief: as §1
[3] = species: Rattus norvegicus; assay: In vitro cellular uptake by F98 glioma cells after 48 hr incubation in the presence of 5.3 micro g of B/mL media concentration; format: functional; method in brief: as §1
[4] = species: Rattus norvegicus; assay: In vitro cellular uptake by F98 glioma cells after 24 h incubation in the presence of 5.4 ug of B/mL media concentration; format: functional; method in brief: as §1
[5] = species: Rattus norvegicus; assay: In vitro cellular uptake by F98 glioma cells after 48 hr incubation in the presence of 5.4 micro g of B/mL media concentration; format: functional; method in brief: as §1
[6] = test system: Mus musculus; assay: In vivo biodistribution in mice kidney bearing intracerebral GL261 gliomas at the dose of 10 microg of boron/g/day; format: ADME, organism-based
Method in brief: (§2)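 C57Bl/6 mice implanted stereotactically in brain (2.5–3.0 mm deep) with 10^5 GL261 cells in serum-free DMEM with 1.5% agarose. Polyamine-deficient diet and 2% DFMO water for 3 days, then Alzet pump infusion at 10 μg boron/g per day for 3 days with diet and DFMO continued. Five mice; tissue boron by DCP-AES, mean ± SD.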

[7] = test system: Mus musculus; assay: In vivo biodistribution in mice liver bearing intracerebral GL261 gliomas at the dose of 10 microg of boron/g/day; format: ADME, organism-based; method in brief: as §2
[8] = test system: Nucleic Acid; assay: Concentration required to decrease the fluorescence of the ethidium bromide-calf thymus DNA complex by 50%; format: nucleic-acid assay, Bos taurus
Method in brief: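 Calf thymus DNA (10 μg) in 2 mM HEPES, 10 μM EDTA, 9.4 mM NaCl, pH 7.0, with 1.6 μM ethidium bromide. Polyamine added stepwise in aliquots. Fluorescence read at excitation 546 nm and emission 598 nm. IC50 is the concentration that lowers complex fluorescence by 50%.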

[9] = In Vitro Toxicity measured as the conc. required for 50% reduction in SRBabsorbance by F98 glioma cells; format: functional, Rattus norvegicus
Method in brief: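 F98 rat glioma cells, 10,000/well in DMEM with 10% FBS, grown overnight at 37 °C, 5% CO2. Then exposed 24 h to varying compound concentrations. Fixed with cold TCA (1 h, 4 °C), stained 20 min with 0.4% SRB in 1% acetic acid, dye solubilized in 10 mM Tris base, A492 read. Six replicates per concentration, expressed as % untreated control; IC50 = 50% reduction.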

[10] = In vitro cellular uptake by F98 glioma cells after 48 hr incubation in the presence of 5.1 micro g of B/mL media concentration; format: functional, Rattus norvegicus; method in brief: as §1
[11] = species: Rattus norvegicus; assay: In vitro cellular uptake by F98 glioma cells after 24 h incubation in the presence of 0.5 ug of B/mL media concentration; format: functional
[12] = test system: Mus musculus; assay: In vivo biodistribution in mice kidney bearing subcutaneous B16 melanomas at the dose of 10 ug/g; format: ADME, organism-based
[13] = test system: Mus musculus; assay: In vivo biodistribution in mice liver bearing subcutaneous B16 melanomas at the dose of 10 ug/g; format: ADME, organism-based
[14] = test system: Mus musculus; assay: In vivo biodistribution in mice muscle bearing subcutaneous B16 melanomas at the dose of 10 ug/g; format: ADME, organism-based, Muscle tissue
[15] = test system: Mus musculus; assay: In vivo biodistribution in mice blood bearing subcutaneous B16 melanomas at the dose of 10 ug/g; format: ADME, organism-based
[16] = In vitro concentration required for 50% reduction in the uptake of [3H]-TdR by F98 glioma cells; format: functional, Rattus norvegicus

Compound: N-{4-[2-(2-Amino-ethyl)-cyclopropyl]-butyl}-N,N'-bis-(3-amino-propyl)-butane-1,4-diamine hydrochloride
Ccellular (ug of B (g of cells)-1) [1]: 82
Ccellular (ug of B (g of cells)-1) [2]: 15
Ccellular (ug of B (g of cells)-1) [3]: 229

Compound: 3-(2-{4-[(4-Amino-butyl)-(3-amino-propyl)-amino]-butyl}-cyclopropyl)-propane-1,2-diol; trihydrochloride
Ccellular (ug of B (g of cells)-1) [4]: 51
Ccellular (ug of B (g of cells)-1) [2]: 9
Ccellular (ug of B (g of cells)-1) [5]: 104

Compound: N*1*-{4-[2-(2-Amino-ethyl)-cyclopropyl]-butyl}-N*1*-(3-amino-propyl)-butane-1,4-diamine; trihydrochloride
Ccellular (ug of B (g of cells)-1) [4]: 51
Ccellular (ug of B (g of cells)-1) [2]: 19
Ccellular (ug of B (g of cells)-1) [5]: 116

Biodistribution [6]: 44 ug of B g-1
Biodistribution [7]: 22.9 ug of B g-1
pIC50 [8]: 3.94
Compound: Cl.Cl.Cl.NCCCCN(CCCN)Cc1ccc(B(O)O)cc1
pIC50 [9]: < 2.30
Ccellular [10]: 114 ug of B (g of cells)-1

pIC50 [8]: 3.98
Compound: NCCCCNCCCN [SPERMIDINE]
pIC50 [9]: < 4.00

pIC50 [8]: 5.52
Compound: NCCCNCCCCNCCCN [SPERMINE]
pIC50 [9]: < 4.00

Compound: N1-(3-Amino-propyl)-N1-(4-cyclopropyl-butyl)-butane-1,4-diamine(B10H10) [listing 1 of 2 here]
Ccellular (ug of B (g of cells)-1) [11]: 65
Ccellular (ug of B (g of cells)-1) [2]: 43

Biodistribution [12]: 201.3 ug of B g-1
Biodistribution [13]: 74.8 ug of B g-1
Biodistribution [14]: 9.8 ug of B g-1
Biodistribution [15]: 9.3 ug of B g-1 and 12.5 ug of B g-1
pIC50 [8]: 3.83
pIC50 [16]: 4.66
Compound: N1-(3-Amino-propyl)-N1-(4-cyclopropyl-butyl)-butane-1,4-diamine(B10H10) [listing 2 of 2 here]

Compound: 3-[2-(4-{(3-Amino-propyl)-[4-(3-amino-propylamino)-butyl]-amino}-butyl)-cyclopropyl]-propane-1,2-diol hydrochloride
Ccellular (ug of B (g of cells)-1) [1]: 60
Ccellular (ug of B (g of cells)-1) [2]: 20
Ccellular (ug of B (g of cells)-1) [3]: 83

Compound: N,N'-Bis-(3-amino-propyl)-N-(4-cyclopropyl-butyl)-butane-1,4-diamine hydrochloride
Ccellular (ug of B (g of cells)-1) [2]: 64
